Measurements: ChEMBL document CHEMBL1124327, “Synthesis and structure-activity relationships of 2-substituted-6-(dimethylamino)-9-(4-methylbenzyl)-9H-purines with antirhinovirus activity” (J Med Chem, 1989)
One block for each compound: values may come before it.

Legend:
[1] = Compound was tested for anti-rhinovirus type 1B activity in a plaque inhibition assay using monolayers of M-HeLa cells; assay type: functional, cell-based; conditions: Homo sapiens
[2] = system: Enterovirus; test: Inhibitory concentration against Rhinovirus 12; assay type: functional, organism-based
[3] = system: Enterovirus; test: Inhibitory concentration against Rhinovirus 13; assay type: functional, organism-based
[4] = system: rhinovirus B14; test: Inhibitory concentration against Rhinovirus 14; assay type: functional, organism-based, Enterovirus; conditions: Rhinovirus B
[5] = system: Enterovirus; test: Inhibitory concentration against Rhinovirus 15; assay type: functional, organism-based
[6] = system: Enterovirus; test: Inhibitory concentration against Rhinovirus 1A; assay type: functional, organism-based
[7] = system: Enterovirus; test: Inhibition of plaque formation at 8 uM concentration against Rhinovirus 5; assay type: functional, organism-based
[8] = system: Enterovirus; test: Inhibitory concentration against Rhinovirus 9; assay type: functional, organism-based
[9] = system: Enterovirus; test: Inhibitory concentration against Rhinovirus 1B; assay type: functional, organism-based
Summary of the method: (§1)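 Plaque reduction assay against rhinovirus 1B in M-HeLa cell monolayers. IC50 is the concentration giving 50% reduction of plaque formation; pI50 is taken as log (1000/IC50). A reference antiviral was run as a control.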

[10] = system: Enterovirus; test: Inhibition of plaque formation at 2.5 uM concentration against Rhinovirus 3; assay type: functional
[11] = system: Enterovirus; test: Inhibitory concentration against Rhinovirus 2; assay type: functional, organism-based
[12] = species on record: Homo sapiens; test: Inhibition of plaque formation at 8 uM concentration; assay type: functional
[13] = system: Enterovirus; test: Inhibitory concentration against rhinovirus 13; assay type: functional, organism-based
[14] = system: rhinovirus B14; test: Inhibitory concentration against rhinovirus 14; assay type: functional, organism-based, Enterovirus; conditions: Rhinovirus B
[15] = system: Enterovirus; test: Inhibitory concentration against rhinovirus 15; assay type: functional, organism-based
[16] = system: Enterovirus; test: Inhibitory concentration against rhinovirus 16; assay type: functional, organism-based
[17] = system: Enterovirus; test: Inhibitory concentration against rhinovirus 18; assay type: functional, organism-based
[18] = system: Enterovirus; test: Inhibitory concentration against rhinovirus 19; assay type: functional, organism-based
[19] = system: Enterovirus; test: Inhibitory concentration against rhinovirus 1A; assay type: functional, organism-based
[20] = system: Enterovirus; test: Inhibitory concentration against rhinovirus 4; assay type: functional, organism-based
[21] = system: Enterovirus; test: Inhibitory concentration against rhinovirus 5; assay type: functional, organism-based
[22] = system: Enterovirus; test: Inhibitory concentration against rhinovirus 8; assay type: functional, organism-based
[23] = system: Enterovirus; test: Inhibitory concentration against rhinovirus 9; assay type: functional, organism-based
[24] = system: Enterovirus; test: Inhibitory concentration against rhinovirus 1B; assay type: functional, organism-based; summary of the method: as §1
[25] = system: Enterovirus; test: Inhibitory concentration against rhinovirus 21; assay type: functional, organism-based
[26] = system: Enterovirus; test: Inhibitory concentration against rhinovirus 3; assay type: functional, organism-based
[27] = system: Enterovirus; test: Inhibitory concentration against rhinovirus 30; assay type: functional, organism-based
[28] = system: Enterovirus; test: Inhibitory concentration against rhinovirus 31; assay type: functional, organism-based
[29] = system: Enterovirus; test: Inhibitory concentration against rhinovirus 29; assay type: functional, organism-based

Structure (SMILES): CNc1nc(N(C)C)c2ncn(Cc3ccc(C)cc3)c2n1
IC50 [1]: 4.7 µM

Structure (SMILES): Cc1ccc(Cn2cnc3c(N(C)C)nc(C(F)(F)F)nc32)cc1
IC50 [1]: 0.03 µM
IC50 [2]: 2.6 µM
IC50 [3]: 2.6 µM
IC50 [4]: 1.2 µM
IC50 [5]: 1 µM
IC50 [6]: 0.1 µM
Inhibition [7]: 18%
IC50 [8]: 0.35 µM
IC50 [9]: 0.03 µM
inhibition at 2.5 µM [10]: 43%
IC50 [11]: 5.7 µM

Structure (SMILES): Cc1ccc(Cn2cnc3c(N(C)C)nc(F)nc32)cc1
IC50 [1]: 0.34 µM

Structure (SMILES): Cc1ccc(Cn2cnc3c(N(C)C)nc(N(C)C)nc32)cc1
IC50 [1]: 1.1 µM
IC50 [13]: 13 µM
IC50 [14]: 7.9 µM
IC50 [15]: > 10 µM
IC50 [16]: > 20 µM
IC50 [17]: 8.3 µM
IC50 [18]: > 20 µM
IC50 [19]: < 1.2 µM
IC50 [20]: > 10 µM
IC50 [21]: 17.7 µM
IC50 [22]: 14 µM
IC50 [23]: 3.5 µM
IC50 [24]: 1.1 µM
IC50 [25]: > 20 µM
IC50 [26]: > 10 µM
IC50 [27]: 2.9 µM
IC50 [28]: 15.1 µM
IC50 [29]: 4.9 µM
IC50 [11]: 3.1 µM

Structure (SMILES): Cc1ccc(Cn2cnc3c(N(C)C)nc(N)nc32)cc1
IC50 [1]: 31 µM

Structure (SMILES): CCc1nc(N(C)C)c2ncn(Cc3ccc(C)cc3)c2n1
IC50 [1]: 2.3 µM

Continued by falling IC50 [1], values first:

IC50 [1]: 25 µM
Structure (SMILES): Cc1ccc(Cn2cnc3c(N(C)C)nc(S(C)(=O)=O)nc32)cc1
inhibition [12]: 24%

IC50 [1]: 8.6 µM
Structure (SMILES): Cc1ccc(Cn2cnc3c(N(C)C)ncnc32)cc1

IC50 [1]: 0.8 µM
Structure (SMILES): Cc1ccc(Cn2cnc3c(N(C)C)nc(C)nc32)cc1

IC50 [1]: 0.34 µM
Structure (SMILES): CSc1nc(N(C)C)c2ncn(Cc3ccc(C)cc3)c2n1

IC50 [1]: 0.08 µM
Structure (SMILES): Cc1ccc(Cn2cnc3c(N(C)C)nc(Cl)nc32)cc1
